# Data: PubChem BioAssay AID624038 (The Scripps Research Institute Molecular Screening Center, 2012)
# Values joined by “and” are separate entries in the source; they are usually repeats but may differ in a detail not shown here. Identical values can stand only once. Among all 360,000 compounds or so, about 1,100 (0.31%) were called active.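 How the source made its calls: active means activation above the run cutoff, the mean activation of all test compounds plus 3 SD (cut at about 18% in these data); inactive means the rest.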 Shown is part of a subset that was picked to be rich in actives. The source holds several records for some structures; these can differ, active in one and inactive in another.
# Biological target: Muscarinic acetylcholine receptor M5 (Homo sapiens) (UniProt P08912)
# Test: human M5 muscarinic receptor positive allosteric modulators, primary screen, CHO-K1 cells, Fluo-8 calcium fluorescence (AID 624038)
# Settings: CHO-K1 hM5, Fluo-8 calcium, ACh EC20 PAM; at 3 µM; stronger effect = higher value; 0% = ACh EC20, 100% = ACh EC100
# Procedure, shortened: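 Replicates: One well per compound, no replicates | System: Human M5 receptor in CHO-K1 cells | Benchmarks: Low control EC20 acetylcholine (0%), high control EC100 acetylcholine (100%) | Probe or stimulus: Acetylcholine, EC20 level | Times: Fluo-8 loading 80 min at 37 °C plus 30 min room temperature | Signal: Intracellular calcium via Fluo-8 fluorescence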
# Sequence of Muscarinic acetylcholine receptor M5 (Homo sapiens) (P08912 whole entry, looked up): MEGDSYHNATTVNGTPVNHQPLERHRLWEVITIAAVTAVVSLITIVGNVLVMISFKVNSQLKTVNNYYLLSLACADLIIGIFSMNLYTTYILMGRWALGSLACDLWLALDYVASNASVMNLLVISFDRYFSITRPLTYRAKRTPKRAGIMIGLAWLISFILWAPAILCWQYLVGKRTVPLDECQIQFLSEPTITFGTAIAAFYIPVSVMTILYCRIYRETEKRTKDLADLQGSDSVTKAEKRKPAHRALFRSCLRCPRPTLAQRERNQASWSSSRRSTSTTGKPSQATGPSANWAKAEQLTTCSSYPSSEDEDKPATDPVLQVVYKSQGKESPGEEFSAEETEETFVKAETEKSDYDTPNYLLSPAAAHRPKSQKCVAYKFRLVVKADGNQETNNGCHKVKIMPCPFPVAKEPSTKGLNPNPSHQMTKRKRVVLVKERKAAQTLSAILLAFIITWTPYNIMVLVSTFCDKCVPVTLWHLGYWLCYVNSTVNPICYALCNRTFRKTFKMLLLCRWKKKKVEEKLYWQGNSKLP
row,Structure (SMILES),activation
1,COC(=O)c1ccc(NC(=O)C23CC4CC(C2)CC(n2cnc(Cl)n2)(C4)C3)cc1,3.27% (inactive)
2,O=C(COC(=O)/C=C/c1ccc(OC(F)F)cc1)NC1CCCCC1,-3.38% (inactive)
3,CCCCn1c(N)c(N(CCC(C)C)C(=O)CC2OC(=O)c3ccccc32)c(=O)[nH]c1=O (stereo not drawn),-2.77% (inactive)
4,O=C(O)c1n[nH]nc1-c1ccccc1,3.89% (inactive)
5,CCN(Cc1ccccc1)S(=O)(=O)c1cc2c3c(c1)CCN3C(=O)CC2,3.77% (inactive)
6,CCCCSc1nnc(-c2ccc(C)cc2)o1,19.1% (active)
7,O=C(COC(=O)c1ccc(Cl)nc1)NCc1cccs1,-12.7% (inactive)
8,COc1cc(C(=O)NC2CCN(C)CC2)ccc1Nc1ncc2c(n1)N(C1CCC(O)CC1)CCC(=O)N2C (stereo not drawn),-2.26% (inactive)
9,Cc1ccc2[nH]c(=O)c(COC(=O)c3ccccn3)cc2c1,-8.69% (inactive)
10,CCN(Cc1nc2ccccc2c(=O)[nH]1)Cc1cc(=O)oc2cc(C)c(C)cc12,-12.3% (inactive)
11,CC(=O)Nc1ccc(N2C(=O)CCC2=O)cc1C,30.9% (active)
12,O=C(CSc1nc2ncccc2[nH]1)Nc1ccc2c(c1)OCCO2,-2.19% (inactive)
13,Cc1cccc(Nc2nc(-c3ccccc3)cs2)n1,22.1% (active)
14,CCC(=O)c1ccc(OCC(O)CN2CCN(c3cccc(C(F)(F)F)c3)CC2)cc1 (stereo not drawn),-10.8% (inactive)
15,Cc1c(-c2ccccc2)nc(N)c(C#N)c1-c1cccs1,-5.86% (inactive)
16,CCN(CC)Cc1csc2ccc(Br)cc12,-8.32% (inactive)
17,CC(=O)NC(CC(=O)Nc1nccs1)c1ccccc1 (stereo not drawn),3.53% (inactive)
18,COc1ccc(C(=O)NC2CCN(C(=O)Nc3ccc(F)cc3)CC2)cc1,1.29% (inactive)
19,CC(=O)Nc1ccc(S(=O)(=O)NCCc2ccccc2)cc1,-2.74% (inactive)
20,Cc1cc(N2CCCC2)ccc1NC(=O)COc1ccc(Cl)cc1,-6.11% (inactive)
21,COCCNc1nc(N)c([N+](=O)[O-])c(NCCO)n1,-6.19% (inactive)
22,COc1ccc(NC(=O)CNC(=O)Cn2ccc3ccccc3c2=O)c(OC)c1,0.07% (inactive)
23,COC(=O)c1ccc(CN2CCC(CO)(Cc3ccc(OC)cc3)CC2)cc1,-13.3% (inactive)

row,Structure (SMILES),activation
1,CC(C)(C)n1nc(Cc2cccc3ccccc23)c(C#N)c1N,-3.53% (inactive)
2,CC(=O)c1c(C)[nH]c(C(=O)NCc2ccc(C)cc2)c1C,11.5% (inactive)
3,CCc1nn(CCCC(=O)NCc2ccc(C)cc2)c(=O)c2cc3occc3n12,2.21% (inactive)
4,CCOC(=O)c1c(C)[nH]c(C(=O)NCCN2CCOCC2)c1C,-4.21% (inactive)
5,Cc1cccc(-n2nc3c(c2NC(=O)c2cc4ccccc4o2)CS(=O)(=O)C3)c1,0.74% (inactive)
6,CCCc1nc(N2CCN(C)CC2)c2sc(=S)n(-c3ccccc3)c2n1,-2.27% (inactive)
7,Cc1nn(Cc2ccc(F)cc2)c(C)c1NC(=O)c1noc2c1CCc1ccccc1-2,-7.62% (inactive)
8,COc1ccc(OC)c(S(=O)(=O)Nc2c(C)nn(C)c2C)c1,18.8% (active)
9,COc1ccc(C2=NN(C(=O)CSc3nnnn3C)C(c3ccco3)C2)cc1 (stereo not drawn),8.48% (inactive)
10,COc1ccc(C(C(=O)NC2CCCCC2)N(C(=O)c2snc(C(N)=O)c2N)c2ccccc2OC)cc1 (stereo not drawn),-2.86% (inactive)
11,Cc1nn(C)c(C)c1Sc1ccccc1N,-3.24% (inactive)
12,COc1ccc2c(-c3ccccc3)cc(SCC(=O)N(C)C3CCS(=O)(=O)C3)nc2c1 (stereo not drawn),-0.41% (inactive)
13,COCCCNC(=O)C1CC(=O)N(c2ccc(C)cc2)C1 (stereo not drawn),-2.16% (inactive)
14,OC[C@H]1O[C@@H](c2nc(-c3nc(-c4ccc(F)cc4)no3)cs2)[C@H](O)[C@@H](O)[C@H]1O,-2.26% (inactive)
15,O=C(c1ccc(Br)o1)N1CCN(CCOc2ccccc2)CC1,4.96% (inactive)
16,Cc1ccc(C)c(N2CCN(C(=O)CCc3nc(-c4cccc(C(F)(F)F)c4)no3)CC2)c1,-0.63% (inactive)
17,C[C@H]1COC(=O)[C@H](CC(=O)OC(C)(C)C)C/C=C\C[C@@H](CC(=O)N[C@H](CO)Cc2ccccc2)C(=O)N1,20.5% (active)
18,CCCCCCCCCCCCN1C(=O)CSC1c1cccnc1 (stereo not drawn),22.7% (active)
19,CCNC(=O)CC1C(=O)N(c2ccc(F)cc2)C(=O)N1Cc1cccs1 (stereo not drawn),-0.18% (inactive)
20,COc1ccc(NC(=O)CC(NC(C)c2ccccc2)C(=O)O)cc1 (stereo not drawn),-1.9% (inactive)
21,O=C(O)C(CCc1ccccn1)c1ccccc1 (stereo not drawn),19.2% (active)
22,CCOc1ccc(C(=O)CCC(=O)Nc2ccncc2)cc1,-11.9% (inactive)
23,CCCNC(=O)COc1coc(CN2CCN(Cc3ccccc3)CC2)cc1=O,-3.51% (inactive)

row,Structure (SMILES),activation
1,COc1ccc(N2CCN(CCCNC(=O)C3CCN(S(=O)(=O)N4CCOCC4)CC3)CC2)cc1,-0.18% (inactive)
2,CCc1ccc(N(CC)c2ncnc3nc[nH]c23)cc1,-3.31% (inactive)
3,Cc1noc(/C=C/c2ccco2)c1S(=O)(=O)N1CCC(C(=O)N2CCc3ccccc32)CC1,-9.2% (inactive)
4,Cc1ccc(C(C(=O)NCc2ccco2)N(CC2CCCO2)C(=O)Cn2nnc3ccccc32)cc1 (stereo not drawn),-1.09% (inactive)
5,CC(NC(=O)C(=O)N/N=C/c1ccc(Cl)cc1)c1ccccc1 (stereo not drawn),-5.3% (inactive)
6,NC1=C([N+](=O)[O-])C(c2ccccc2)C2=C(CCCC2=O)O1 (stereo not drawn),23.6% (active)
7,CCC(C(=O)NCc1ccc(OC)cc1)n1nc(C)n2c(cc3occc32)c1=O (stereo not drawn),18.4% (active)
8,CCC(C)NC(=O)c1ccccc1NC(=O)c1ccccc1N(C)S(C)(=O)=O (stereo not drawn),2.75% (inactive)
9,Oc1c(C(c2ccco2)N2CCC3(CC2)OCCO3)sc2ncnn12 (stereo not drawn),-1.05% (inactive)
10,Cn1ncc2c(NNC(=O)Cc3cccc4ccccc34)ncnc21,6.42% (inactive)
11,CN(C)c1ccc(/C=N/NC(=O)C(O)c2ccc(Br)cc2)cc1 (stereo not drawn),20.2% (active)
12,O=C(Cc1ccccc1Cl)N1CCN(c2ccccn2)CC1,-0.15% (inactive)
13,Cc1cc(C(=O)OCC(=O)Nc2nccs2)c2ccccc2n1,-1.11% (inactive)
14,Cc1cc(C)nc(SCc2nnc(SCC(=O)Nc3ncc(C)s3)n2Cc2ccco2)n1,-4.62% (inactive)
15,CCN(CC)S(=O)(=O)c1cc([N+](=O)[O-])ccc1N=Nc1c(O)n(C)c2ccccc12,-2.02% (inactive)
16,CCOc1ccccc1NC(=O)NC1CCCCCCC1,-0.6% (inactive)
17,CCCCc1ccc(NC(=O)NCc2cccnc2)cc1,2.66% (inactive)
18,CCCCCCCCN1C(=O)[C@H](CC(=O)NCC23CC4CC(CC(C4)C2)C3)C[C@@]2(C(=O)OC)CCCCC=C12,-2.23% (inactive)
19,COc1ccc(OCC(=O)NCCS(=O)(=O)N2CCN(c3ccc(F)cc3)CC2)cc1,5.36% (inactive)
20,C=CCn1c(=S)[nH]c2scc(-c3ccco3)c2c1=O,-1.04% (inactive)
21,CN(C)CCCN1C(=O)CSC1c1ccc([N+](=O)[O-])cc1 (stereo not drawn),8.84% (inactive)
22,CC(C)C(=O)Nc1ccc2c(c1)oc1ccccc12,-7.04% (inactive)
23,CC1CN(CCOc2ccccc2[N+](=O)[O-])CC(C)O1 (stereo not drawn),8.76% (inactive)

row,Structure (SMILES),activation
1,Cc1ccc(S(=O)(=O)N(C)C)cc1NC(=O)/C=C/c1cccs1,-1.18% (inactive)
2,CC(NC(=O)c1cc2cc(Cl)ccc2oc1=N)c1ccccc1 (stereo not drawn),35.2% (active)
3,CCC1CCCCN1CCNS(=O)(=O)c1ccc2c(c1)CCN2C(C)=O (stereo not drawn),2.47% (inactive)
4,N#CC1=C(N)OC2=C(C(=O)CCC2)C1C1CC=CCC1 (stereo not drawn),-4.35% (inactive)
5,O=C(CNC(=O)c1ccccc1F)c1ccc(Br)cc1,1.83% (inactive)
6,CCNC(=S)NNC(=O)C1CCN(Cc2ccccc2)CC1,22.7% (active)
7,CCOC1CS(=O)(=O)CC1OCC (stereo not drawn),27.7% (active)
8,CCOc1ccc(N(C)S(=O)(=O)c2cnc[nH]2)cc1,11.8% (inactive)
9,COc1ccc(/C=C(/NC(=O)c2ccco2)C(=O)Nc2ccc(C(C)=O)cc2)cc1,5.57% (inactive)
10,O=C(CCN1C(=O)[C@@H]2Cc3ccccc3CN2C1=O)NCCc1ccccc1,-2.71% (inactive)
11,C[C@@H]1CC[C@]2(O[C@@H](CCO)C[C@H](O)[C@H]2O)O1,3.31% (inactive)
12,COc1ccccc1N(C)C(=O)c1cc(S(=O)(=O)N2CCc3ccccc32)cn1C,-2.97% (inactive)
13,Cc1ccc(C(=O)NC2CCN(C(=O)Nc3ccccc3Cl)CC2)cc1,-7.16% (inactive)
14,COc1ccc(NC(=O)CSc2nnc(-c3ccccc3F)n2C2CC2)cc1S(N)(=O)=O,4.72% (inactive)
15,Cc1cc(C)c(OCCN2CC(C)OC(C)C2)c(Br)c1 (stereo not drawn),23.1% (active)
16,C[C@H](NC(=O)c1[nH]cnc1C(=O)Nc1nccs1)c1ccccc1,6.95% (inactive)
17,O=C(NC(=S)N1CCCCC1c1cccnc1)c1ccccc1 (stereo not drawn),5.16% (inactive)
18,Cc1cccc(-c2noc(-c3ccc(F)cc3)n2)c1,18.1% (active)
19,O=C(O)c1ccc(COCC(F)(F)F)cc1,-0.76% (inactive)
20,COc1ccc(-c2c(C#Cc3ccccc3)c3ccccc3n2C)cc1,0.62% (inactive)
21,COC(=O)c1ccc(Oc2nc(NC(C)C)nc(SC)n2)cc1,2.31% (inactive)
22,CC(C)C(=O)N1CCN(CCN=CC2=C(O)CC(c3ccco3)CC2=O)CC1 (stereo not drawn),18.8% (active) and 2.37% (inactive)
23,CCN(CC)c1ccc(C2C3CCCCC3(O)CCN2CC(=O)Nc2ccccc2)cc1 (stereo not drawn),-6.54% (inactive)

row,Structure (SMILES),activation
1,CSc1ncc(C(=O)NCCCc2ccccc2)c(C)n1,-2.95% (inactive)
2,OCC[C@H]1C[C@H](O)[C@@H](O)[C@]2(CCCCO2)O1,19.8% (active)
3,COC(=O)CNC(=O)c1ccccc1F,22.4% (active)
4,NC(=O)C1=C[C@@H](c2ccc3c(c2)OCO3)C[C@@H](OCCCCO)O1,-3.38% (inactive)
5,Cc1ccccc1N(C(=O)CNC(=O)c1cccs1)C(C(=O)NC1CCCC1)c1ccncc1 (stereo not drawn),5.18% (inactive)
6,Cc1cc(C)n(-c2cc(Oc3ccccc3)ncn2)n1,34.2% (active)
7,COc1ccc(/C=N/NC(=O)C(C)N(c2ccc(OC)cc2)S(C)(=O)=O)cc1 (stereo not drawn),-7.14% (inactive)
8,C[C@H]1CC[C@]2(O[C@@H](CCO)C[C@@H](O)[C@@H]2O)O1,5.16% (inactive)
9,COc1ccccc1NC(=O)c1c(Br)cnn1C,0.59% (inactive)
10,CC(N)C12CC3CC(CC(O)(C3)C1)C2 (stereo not drawn),-3.44% (inactive)
11,O=C(CCC(=O)n1ncc2ccccc21)NCc1ccccc1Cl,-1.46% (inactive)
12,CSc1ccc(C(=O)C2CCCN(C(=O)c3ccc(C)nc3)C2)cc1 (stereo not drawn),-1.27% (inactive)
13,COc1ccccc1-n1c(SCC(=O)O)nc2sc3c(c2c1=O)CCC3,1.79% (inactive)
14,COC(=O)c1cccc([N+](=O)[O-])c1CS(=O)(=O)c1ccc(C)cc1,-5.08% (inactive)
15,O=C(OC12CC3CC(CC(C3)C1)C2)c1ccc(NCc2cc(O)ccc2O)cc1,21.9% (active)
16,CC1(C)CC(=O)C(C=NCCN2CCN(C(=S)Nc3cccc(Cl)c3)CC2)=C(O)C1,0.98% (inactive)
17,CCc1c(C)sc(NC(=O)c2cccs2)c1C(N)=O,-8.58% (inactive)
18,COc1cc(OC)cc(C(=O)NCC(=O)OCC(=O)NC(C)CCc2ccccc2)c1 (stereo not drawn),21.1% (active)
19,O=C1COc2ccc(C(=O)COC(=O)c3ccccc3Cl)cc2N1,-8.98% (inactive)
20,CC(=O)Nc1ccc(N2C(=O)C3C4C=CC(CC4)C3C2=O)cc1 (stereo not drawn),3.09% (inactive)
21,Cc1cccc(OCC(=O)OCC(=O)Nc2ccc(Cl)cn2)c1,5.11% (inactive)
